Reference: ChEMBL document CHEMBL4190303, “Chemical Constituents of Propolis from Vietnamese Trigona minor and Their Antiausterity Activity against the PANC-1 Human Pancreatic Cancer Cell Line” (2017)
Active and inactive are the calls of the source. No cut-off for these calls is given here.

system: PANC-1; test: Inhibition of colony formation in human PANC1 cells after 10 days by crystal violet staining based assay; format: functional, cell-based
Outline: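 500 cells/well plated in DMEM and allowed to attach for 24 h at 37 °C, 5% CO2. Treated at 12.5, 25 and 50 μM in DMEM and grown for 10 days. Cells washed with PBS, fixed in 4% formaldehyde, stained with crystal violet for 10 min. Three independent repeats.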

| SMILES | inhibition |
| --- | --- |
| C/C(=C\C(O)C[C@@H](C)[C@H]1CC[C@@]2(C)[C@@H]3CC[C@H]4C(C)(C)[C@H](O)CC[C@@]45C[C@@]35CC[C@]12C)C(=O)O (stereo in doubt; 5) [listing 1 of 2 here] | Dose-dependent effect |

system: PANC-1; test: Antiausteritic activity against human PANC1 cells in nutrient-deprived medium assessed as changes in cell morphology at 5 uM after 24 hrs by ethidium bromide/acridine orange staining based phase contrast microscopy; format: functional
Outline: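 PANC-1 seeded in 60 mm dishes (1 × 10^6), grown 24 h in DMEM at 37 °C, 5% CO2, washed twice with PBS, then switched to NDM with or without compound. After 24 h, EB/AO reagent added for 5 min. Imaged at 40× in fluorescence and phase-contrast modes. AO marks live cells green, EB marks dead cells red.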

| SMILES | Activity |
| --- | --- |
| C/C(=C\C(O)C[C@@H](C)[C@H]1CC[C@@]2(C)[C@@H]3CC[C@H]4C(C)(C)[C@H](O)CC[C@@]45C[C@@]35CC[C@]12C)C(=O)O (stereo in doubt; 5) [listing 1 of 2 here] | Active |

system: PANC-1; test: Antiausteritic activity against human PANC1 cells in nutrient-deprived medium assessed as decrease in cell viability measured after 24 hrs by WST-8 assay; format: functional

| SMILES | PC50 [µM] |
| --- | --- |
| CC(=O)OC/C(=C\CC[C@@H](C)[C@H]1CC[C@@]2(C)[C@@H]3CC[C@H]4C(C)(C)[C@@H](O)CC[C@@]45C[C@@]35CC[C@]12C)C(=O)O | 22.6 |
| C[C@H](CC/C=C(\CO)C(=O)O)[C@H]1CC[C@@]2(C)[C@@H]3CC[C@H]4C(C)(C)C(=O)CC[C@@]45C[C@@]35CC[C@]12C | 93.8 |
| CC(=O)OC/C(=C\CC[C@@H](C)[C@H]1CC[C@@]2(C)[C@@H]3CC[C@H]4C(C)(C)C(=O)CC[C@@]45C[C@@]35CC[C@]12C)C(=O)O | 77.5 |
| C/C(=C\C(O)C[C@@H](C)[C@H]1CC[C@@]2(C)[C@@H]3CC[C@H]4C(C)(C)[C@@H](O)CC[C@@]45C[C@@]35CC[C@]12C)C(=O)O (some centres undefined) | 64.4 |
| COC(=O)OC/C(=C\CC[C@@H](C)[C@H]1CC[C@@]2(C)[C@@H]3CC[C@H]4C(C)(C)C(=O)CC[C@@]45C[C@@]35CC[C@]12C)C(=O)O | 32.9 |
| C/C(=C\C(O)C[C@@H](C)[C@H]1CC[C@@]2(C)[C@@H]3CC[C@H]4C(C)(C)C(=O)CC[C@@]45C[C@@]35CC[C@]12C)C(=O)O (some centres undefined) | 16.8 |
| C/C(=C\CC[C@@H](C)[C@H]1CC[C@@]2(C)[C@@H]3CC[C@H]4C(C)(C)C(=O)CC[C@@]45C[C@@]35CC[C@]12C)C(=O)O [MANGIFERONIC ACID] | >100 |
| CC(C)=CCC[C@@H](C)[C@H]1CC[C@@]2(C)[C@@H]3CC[C@H]4C(C)(C)C(=O)CC[C@@]45C[C@@]35CC[C@]12C [CYCLOARTENONE] | >100 |
| CC(=O)/C=C/C[C@@H](C)[C@H]1CC[C@@]2(C)[C@@H]3CC[C@H]4C(C)(C)[C@@H](O)CC[C@@]45C[C@@]35CC[C@]12C | 16.4 |
| CC(=O)O[C@H]1C(=O)[C@@]2(C)[C@H]([C@H](OC(=O)c3ccccc3)[C@]3(O)C[C@H](OC(=O)[C@H](O)[C@@H](NC(=O)c4ccccc4)c4ccccc4)C(C)=C1C3(C)C)[C@]1(OC(C)=O)CO[C@@H]1C[C@@H]2O [PACLITAXEL] | >100 |
| C/C(=C\C(O)C[C@@H](C)[C@H]1CC[C@@]2(C)[C@@H]3CC[C@H]4C(C)(C)[C@H](O)CC[C@@]45C[C@@]35CC[C@]12C)C(=O)O (stereo in doubt; 5) [listing 2 of 2 here] | 4.3 |
| COc1cc(C[C@H]2C(=O)OC[C@@H]2Cc2ccc(OC)c(OC)c2)ccc1O [ARCTIGENIN] | 0.8 |
| C/C(=C\C(O)C[C@@H](C)[C@H]1CC[C@@]2(C)[C@@H]3CC[C@H]4C(C)(C)[C@H](O)CC[C@@]45C[C@@]35CC[C@]12C)C(=O)O (stereo in doubt; 4) | 16.1 |
| C/C(=C\CC[C@@H](C)[C@H]1CC[C@@]2(C)[C@@H]3CC[C@H]4C(C)(C)[C@@H](O)CC[C@@]45C[C@@]35CC[C@]12C)C(=O)O [MANGIFEROLIC ACID] | >100 |
| CC(C)=CCC[C@@H](C)[C@H]1CC[C@@]2(C)C3=C(CC[C@]12C)[C@@]1(C)CC[C@H](O)C(C)(C)[C@@H]1CC3 [LANOSTEROL] | 68.7 |
| C[C@H](CC/C=C(\CO)C(=O)O)[C@H]1CC[C@@]2(C)[C@@H]3CC[C@H]4C(C)(C)[C@H](O)CC[C@@]45C[C@@]35CC[C@]12C | 3.7 |
| C[C@H](CC/C=C(\CO)C(=O)O)[C@H]1CC[C@@]2(C)[C@@H]3CC[C@H]4C(C)(C)[C@@H](O)CC[C@@]45C[C@@]35CC[C@]12C | 47.6 |
